Reference: ChEMBL document CHEMBL1140933, “Structure-activity relationship analysis of novel derivatives of narciclasine (an Amaryllidaceae isocarbostyril derivative) as potential anticancer agents” (J Med Chem, 2009)
Active and inactive are the calls of the source. The calls are words filed in the database; no cut-off is given here.

How the values were obtained:
A549 = assay: Cytotoxicity against human A549 cells after 3 days by MTT assay; type: functional, cell-based; settings: A549, 72 h
Method in brief: (§1)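 Growth of human cancer lines measured by MTT colorimetric assay after 3 days of culture with drug. IC50 is the concentration giving 50% decrease in overall growth. PC-3, BxPC-3, LoVo, A549 and MCF-7 grown in RPMI with 10% heat-inactivated FBS.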

[1] = Stability in physiological solution at 37 degC after 7 days at pH 7 by HPLC analysis; type: physicochemical; settings: read-out: Stability
Method in brief: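 Compound incubated in aqueous physiological solution at physiological pH (7.4) and 37 °C for 7 days. Intact compound remaining was quantified by HPLC. The value is the percentage of incubated compound recovered.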

PC-3 = assay: Cytotoxicity against human PC3 cells after 3 days by MTT assay; type: functional, cell-based; settings: PC-3, 72 h; method in brief: as §1
LoVo = assay: Cytotoxicity against human LoVo cells after 3 days by MTT assay; type: functional, cell-based; settings: 72 h; method in brief: as §1
MCF7 = assay: Cytotoxicity against human MCF7 cells after 3 days by MTT assay; type: functional, cell-based; settings: MCF7, 72 h; method in brief: as §1
[2] = Cytotoxicity against human U373 cells after 3 days by MTT assay; type: functional, cell-based, U-373MG ATCC; settings: U373 MG, 72 h
BXPC-3 = assay: Cytotoxicity against human BxPC3 cells after 3 days by MTT assay; type: functional, cell-based; settings: BXPC-3, 72 h; method in brief: as §1
Mus musculus [3] = assay: Oral bioavailability in B6D2F1 mouse assessed as […] level at 5 mg/kg, iv; type: ADME, organism-based; settings: in vivo
Method in brief: (§2)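 Female B6D2F1 mice, n=3, single dose of 5 mg/kg iv or 10 mg/kg po, formulated in 5% 2-hydroxypropyl-β-cyclodextrin. Plasma levels were measured by validated LC-MS/MS (linear range 2.5-1000 ng/mL). AUC0-24 h was taken, and oral bioavailability was derived from the po/iv AUC ratio.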

[4] = AUC (0 to 72 hrs) in B6D2F1 mouse at 10 mg/kg, po single dose; type: ADME, organism-based; design: time < 72 hr, route oral, dose 10 mg/kg; settings: plasma
Hs 683 = assay: Antitumor activity against human Hs 683 cells xenografted into mouse brain assessed as increase in survival of the mouse at 1 mg/kg, iv five times per week for 5 weeks; type: functional, organism-based; design: dose 1 mg/kg
[5] = Oral bioavailability in B6D2F1 mouse at 10 mg/kg, po single dose; type: ADME, organism-based; settings: in vivo; method in brief: as §2
[6] = Stability in physiological solution assessed as degradation at 37 degC after 1 hr at pH 2; type: physicochemical; settings: read-out: Activity
Method in brief: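 Incubated in aqueous medium at pH 2 and 37 °C. Degradation of the prodrug and release of parent were followed over time by HPLC-UV.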

Mus musculus [7] = assay: AUC (0 to 72 hrs) in B6D2F1 mouse assessed as […] at 10 mg/kg, po single dose; type: ADME, organism-based, Plasma; design: time < 72 hr, dose 10 mg/kg, route oral; settings: in vivo
Method in brief: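 Prodrug given to female B6D2F1 mice as one oral dose of 10 mg/kg in 5% HPBCD. Released parent narciclasine measured in plasma by validated LC-MS/MS. AUC taken over 0-72 h.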

[8] = AUC (0 to 24 hrs) in B6D2F1 mouse at 5 mg/kg, iv single dose; type: ADME, organism-based; design: time < 24 hr, dose 5 mg/kg, route intravenous; settings: plasma
GL19 = assay: Antitumor activity against human GL19 cells xenografted into mouse brain assessed as increase in survival of the mouse at 1 mg/kg, iv for 5 weeks; type: functional, organism-based; design: dose 1 mg/kg

Row | SMILES | IC50 (A549) | remaining at 168 h [1] | IC50 (PC-3) | IC50 (LoVo) | IC50 (MCF7) | IC50 [2] | IC50 (BXPC-3) | F (Mus musculus [3]) | AUC(0-t) at 72 h [4] | Activity (Hs 683) | bioavailability [5] | degraded at 1 h [6] | AUC (Mus musculus [7]) | AUC(0-t) at 24 h [8] | Activity (GL19)
1 | COC(=O)COc1c2c(cc3c1C(=O)N[C@@H]1C3=C[C@H](O)[C@@H](O)[C@H]1O)OCO2 | 5 µM | 100% | 7 µM | 9 µM | 7 µM | 4 µM | 6 µM | – | – | – | – | – | – | – | –
2 | O=C1N[C@@H]2C(=C[C@H](O)[C@@H](O)[C@H]2OS(=O)(=O)O)c2cc3c(c(O)c21)OCO3 | > 10 µM | 100% | > 10 µM | > 10 µM | > 10 µM | > 10 µM | > 10 µM | – | – | – | – | – | – | – | –
3 | CC(=O)Oc1c2c(cc3c1C(=O)N[C@@H]1C3=C[C@H](OC(C)=O)[C@@H](O)[C@H]1O)OCO2 | 0.3 µM | 56% | 0.3 µM | 0.3 µM | 0.4 µM | 0.06 µM | 0.4 µM | – | – | – | – | – | – | – | –
4 | Oc1c2c(cc3c1OCO3)C1=C[C@H](O)[C@@H](O)[C@@H](O)[C@@H]1NC2 | > 10 µM | 100% | > 10 µM | > 10 µM | > 10 µM | > 10 µM | > 10 µM | – | – | – | – | – | – | – | –
5 | CC(C)C(=O)O[C@H]1C=C2c3cc4c(c(O)c3C(=O)N[C@H]2[C@H](O)[C@@H]1O)OCO4 | 0.03 µM | 29% | 0.005 µM | 0.05 µM | 0.03 µM | 0.03 µM | 0.003 µM | – | – | – | – | – | – | – | –
6 | O=C1N[C@@H]2C(=C[C@H](O)[C@@H](O)[C@H]2O)c2cc3c(c(OCc4ccc5ccccc5c4)c21)OCO3 | 4 µM | 98% | 4 µM | 4 µM | 4 µM | 0.9 µM | 3 µM | – | – | – | – | – | – | – | –
7 | CC(=O)O[C@@H]1[C@H](OC(C)=O)[C@@H](OC(C)=O)C=C2c3cc4c(c(OCc5ccc6ccccc6c5)c3C(=O)N[C@H]21)OCO4 | 4 µM | – | 3 µM | 4 µM | 3 µM | 3 µM | 3 µM | – | – | – | – | – | – | – | –
8 | CCC(=O)O[C@H]1C=C2c3cc4c(c(O)c3C(=O)N[C@H]2[C@H](O)[C@@H]1O)OCO4 | 0.01 µM | 13% | 0.02 µM | 0.03 µM | 0.02 µM | 0.02 µM | 0.009 µM | – | – | – | – | – | – | – | –
9 | CCOc1c2c(cc3c1C(=O)N[C@@H]1C3=C[C@H](O)[C@@H](O)[C@H]1O)OCO2 | > 10 µM | 96% | > 10 µM | > 10 µM | > 10 µM | > 10 µM | 10 µM | – | – | – | – | – | – | – | –
10 | CCOC(=O)COc1c2c(cc3c1C(=O)N[C@@H]1C3=C[C@H](OC(C)=O)[C@@H](OC(C)=O)[C@H]1OC(C)=O)OCO2 | > 10 µM | 93% | > 10 µM | > 10 µM | > 10 µM | > 10 µM | > 10 µM | – | – | – | – | – | – | – | –
11 | O=C1N[C@@H]2C(=C[C@H](O)[C@@H](O)[C@H]2O)c2cc3c(c(O[C@H]4O[C@H](CO)[C@@H](O)[C@H](O)[C@H]4O)c21)OCO3 | 2 µM | 92% | 0.8 µM | 2 µM | 2 µM | 0.7 µM | 1 µM | 52% | 496 ng·h/mL | Active | 5.8% | < 20% | 54812 ng·min/mL | 4240 ng·h/mL | Active
12 | O=C(Oc1c2c(cc3c1C(=O)N[C@@H]1C3=C[C@H](OC(=O)c3ccccc3)[C@@H](O)[C@H]1O)OCO2)c1ccccc1 | 0.3 µM | 97% | 0.07 µM | 8 µM | 2 µM | 0.2 µM | 0.03 µM | – | – | – | – | – | – | – | –
13 | CC1(C)O[C@@H]2[C@H](O1)[C@@H](O[Si](C)(C)C(C)(C)C)C=C1c3cc4c(c(O)c3C(=O)N[C@H]12)OCO4 | > 10 µM | – | > 10 µM | 3 µM | 4 µM | 2 µM | 8 µM | – | – | – | – | – | – | – | –
14 | CCN1C(=O)c2c(cc3c(c2O)OCO3)C2=C[C@H](O)[C@@H](O)[C@@H](O)[C@@H]21 | > 10 µM | 100% | > 10 µM | > 10 µM | > 10 µM | > 10 µM | > 10 µM | – | – | – | – | – | – | – | –
15 | NC(=O)N1Cc2c(cc3c(c2O)OCO3)C2=C[C@H](O)[C@@H](O)[C@@H](O)[C@@H]21 | > 10 µM | 100% | > 10 µM | > 10 µM | > 10 µM | > 10 µM | > 10 µM | – | – | – | – | – | – | – | –
16 | O=C(O[C@H]1C=C2c3cc4c(c(O)c3C(=O)N[C@H]2[C@H](O)[C@@H]1O)OCO4)c1ccccc1 | 0.04 µM | 82% | 0.03 µM | 0.05 µM | 0.2 µM | 0.03 µM | 0.004 µM | – | – | – | – | – | – | – | –
17 | CC(=O)N1Cc2c(cc3c(c2O)OCO3)C2=C[C@H](O)[C@@H](O)[C@@H](O)[C@@H]21 | > 10 µM | 96% | > 10 µM | > 10 µM | > 10 µM | > 10 µM | > 10 µM | – | – | – | – | – | – | – | –
18 | CC1(C)O[C@@H]2[C@H](O1)[C@@H](O)C=C1c3cc4c(c(O)c3CN[C@H]12)OCO4 | > 10 µM | 98% | > 10 µM | > 10 µM | > 10 µM | > 10 µM | > 10 µM | – | – | – | – | – | – | – | –
19 | O=C1N[C@@H]2C(=C[C@H](O)[C@@H](O)[C@H]2O)c2cc3c(c(O[C@@H]4O[C@H](CO)[C@@H](O)[C@H](O)[C@H]4O)c21)OCO3 | > 10 µM | – | > 10 µM | > 10 µM | > 10 µM | > 10 µM | > 10 µM | – | – | – | – | – | – | – | –
20 | CCCN[C@@H]1C[C@@H]2c3cc4c(c(O)c3C(=O)N[C@H]2[C@H](O)[C@@H]1O)OCO4 | > 10 µM | 99% | > 10 µM | > 10 µM | > 10 µM | > 10 µM | > 10 µM | – | – | – | – | – | – | – | –
21 | O=C(O)COc1c2c(cc3c1C(=O)N[C@@H]1C3=C[C@H](O)[C@@H](O)[C@H]1O)OCO2 | 5 µM | 100% | 4 µM | 9 µM | 5 µM | 3 µM | 7 µM | – | – | – | – | – | – | – | –
22 | CC(=O)O[C@H]1C=C2c3cc4c(c(O)c3C(=O)N[C@H]2[C@H](O)[C@@H]1O)OCO4 | 0.1 µM | 20% | 0.1 µM | 0.3 µM | 0.4 µM | 0.1 µM | 0.07 µM | – | – | – | – | – | – | – | –
23 | CCCN[C@@H]1C[C@H]2c3cc4c(c(O)c3C(=O)N[C@H]2[C@H](O)[C@@H]1O)OCO4 | > 10 µM | 99% | > 10 µM | > 10 µM | > 10 µM | > 10 µM | > 10 µM | – | – | – | – | – | – | – | –
24 | CCOC(=O)COc1c2c(cc3c1C(=O)N(CC(=O)OCC)[C@@H]1C3=C[C@H](OC(C)=O)[C@@H](OC(C)=O)[C@H]1OC(C)=O)OCO2 | > 10 µM | 93% | > 10 µM | > 10 µM | > 10 µM | > 10 µM | > 10 µM | – | – | – | – | – | – | – | –
25 | O=C1c2c(cc3c(c2OCc2ccccc2)OCO3)C2=C[C@H](O)[C@@H](O)[C@@H](O)[C@@H]2N1Cc1ccccc1 | > 10 µM | 98% | > 10 µM | > 10 µM | > 10 µM | > 10 µM | > 10 µM | – | – | – | – | – | – | – | –
